Experimental data taken from ChEMBL document CHEMBL5329211, “Selective isoxazolopyrimidine PAT1 (SLC26A6) inhibitors for therapy of intestinal disorders” (RSC Med Chem, 2023).
Calls of active or inactive are those of the source. The rule behind the calls is not given here.

System: Mus musculus
Test: In vivo inhibition of PAT1 in intestinal closed-loop CD-1 mouse model assessed as reduction in loop weight/length ratio in ileum measured for 30 mins
Type: functional
Procedure, shortened: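 Mice (wild-type CD1 or homozygous F508del CF, 10-16 wk, both sexes) fasted 24 h with free access to 5% dextrose water. Under isoflurane at 36-38 °C, 2-3 ileal loops (2-3 cm) were tied off and injected with 100 µL PBS pH 7.4 containing 30 µM inhibitor, 10 µM tenapanor or 0.1% DMSO vehicle. Loops removed at 0 or 30 min in separate mice; length and weight measured for fluid absorption. One-way ANOVA with Newman-Keuls.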

For `CN1Cc2c(Cl)cc(Cl)cc2[C@H](c2cccc(S(=O)(=O)NCCOCCOCCNC(=O)NCCCCNC(=O)NCCOCCOCCNS(=O)(=O)c3cccc([C@@H]4CN(C)Cc5c(Cl)cc(Cl)cc54)c3)c2)C1`, the inhibition was “Active”.

Molecular target: Solute carrier family 26 member 6 (Mus musculus) (UniProt Q8CIW6)
Test: Inhibition of SLC26A6 (unknown origin) expressed in rat FRT cells coexpressing YFP halide-sensing protein assessed as iodide-chloride exchange incubated for 2 sec by fluorescence quenching analysis

Solute carrier family 26 member 6 (Mus musculus), sequence (Q8CIW6 whole entry, looked up): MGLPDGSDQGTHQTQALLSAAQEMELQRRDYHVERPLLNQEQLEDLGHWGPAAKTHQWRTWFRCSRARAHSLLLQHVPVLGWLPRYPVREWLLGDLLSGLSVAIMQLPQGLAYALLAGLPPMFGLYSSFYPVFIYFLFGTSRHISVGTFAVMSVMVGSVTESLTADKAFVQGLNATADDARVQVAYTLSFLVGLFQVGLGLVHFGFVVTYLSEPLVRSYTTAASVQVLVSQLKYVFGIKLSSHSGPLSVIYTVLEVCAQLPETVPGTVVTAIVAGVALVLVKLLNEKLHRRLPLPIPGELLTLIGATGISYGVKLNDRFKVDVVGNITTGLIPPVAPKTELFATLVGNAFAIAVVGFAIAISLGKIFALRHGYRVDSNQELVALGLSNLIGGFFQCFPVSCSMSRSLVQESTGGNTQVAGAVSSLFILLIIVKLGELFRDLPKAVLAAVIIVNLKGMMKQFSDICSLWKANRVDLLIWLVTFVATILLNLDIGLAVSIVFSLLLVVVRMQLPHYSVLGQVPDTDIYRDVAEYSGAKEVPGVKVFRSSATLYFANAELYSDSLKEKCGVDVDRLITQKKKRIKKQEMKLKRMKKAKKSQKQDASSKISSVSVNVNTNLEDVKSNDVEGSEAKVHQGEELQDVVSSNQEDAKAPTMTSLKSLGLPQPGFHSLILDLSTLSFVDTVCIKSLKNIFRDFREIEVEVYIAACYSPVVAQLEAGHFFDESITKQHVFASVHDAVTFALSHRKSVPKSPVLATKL

Going from `CCOC(=O)c1nc(NCc2ccccc2OC)c2c(CC)noc2n1` to `CCOC(=O)c1nc(NCc2ccccc2OC)c2c(C)noc2n1`, the IC50 rises from 1.9 µM to 17.2 µM (9.1-fold).

`CCOC(=O)c1nc(NCc2ccc(F)cc2)c2c(CC)noc2n1` and `CCOC(=O)c1nc(NCc2ccc(C)cc2)c2c(CC)noc2n1` are within 1.5-fold of each other in IC50: 3.2 µM for the first, 3.8 µM for the second.

`CCOC(=O)c1nc(NCCc2cccs2)c2c(CC)noc2n1` and `CCOC(=O)c1nc(NCCc2ccco2)c2c(CC)noc2n1` are within 1.5-fold of each other in IC50: 1.6 µM for the first, 1.4 µM for the second.

Compared with `CCOC(=O)c1nc(Nc2ccccc2C)c2c(C)noc2n1`, `CCOC(=O)c1nc(Nc2cccc(C)c2C)c2c(C)noc2n1` is 3.1-fold lower in IC50: 3.7 µM for the first, 1.2 µM for the second.

`CCOC(=O)c1nc(NCCc2ccsc2)c2c(C)noc2n1` and `CCOC(=O)c1nc(NCCc2ccco2)c2c(C)noc2n1` are within 1.5-fold of each other in IC50: 1.8 µM for the first, 2.4 µM for the second.

Compared with `CCOC(=O)c1nc(NCc2cccc(F)c2)c2c(C)noc2n1`, `CCOC(=O)c1nc(NCc2cccc(C)c2)c2c(C)noc2n1` is 2-fold lower in IC50: 2.2 µM for the first, 1.1 µM for the second. The second is the more potent here.

`CCOC(=O)c1nc(NCc2ccc(SC)cc2)c2c(C)noc2n1` and `CCOC(=O)c1nc(NCc2ccc(F)cc2)c2c(C)noc2n1` are within 1.5-fold of each other in IC50: 2.6 µM for the first, 2.3 µM for the second.

Going from `CCOC(=O)c1nc(NCCc2ccc(Cl)cc2)c2c(CC)noc2n1` to `CCOC(=O)c1nc(NCc2ccc(Cl)cc2)c2c(CC)noc2n1`, the IC50 falls from 5.2 µM to 3.4 µM (1.5-fold).

Going from `CCOC(=O)c1nc(NCCc2ccccc2Cl)c2c(CC)noc2n1` to `CCOC(=O)c1nc(NCCc2ccccc2)c2c(CC)noc2n1`, the IC50 falls from 5.2 µM to 3.2 µM (1.6-fold). The second is the more potent here.

First: CCOC(=O)c1nc(N2CCN(c3cccc(Cl)c3)CC2)c2c(C)noc2n1
Second: CCOC(=O)c1nc(NCc2cccc(Br)c2)c2c(C)noc2n1
The IC50 of the first is 2.4-fold higher: 2.6 µM for the first, 1.1 µM for the second.

Compared with `CCOC(=O)c1nc(NCC(C)OC)c2c(-c3ccc(F)cc3)noc2n1` (stereo not drawn), `CCOC(=O)c1nc(NCc2cccnc2)c2c(-c3ccc(F)cc3)noc2n1` is 1.5-fold lower in IC50: 5.1 µM for the first, 3.4 µM for the second. The second is the more potent here.

Going from `CCOC(=O)c1nc(NCc2ccccc2F)c2c(CC)noc2n1` to `CCOC(=O)c1nc(NCc2ccccc2F)c2c(C)noc2n1`, the IC50 falls from 5.2 µM to 1.1 µM (4.7-fold).

Compared with `CCOC(=O)c1nc(NCc2ccccc2)c2c(CC)noc2n1`, `CCOC(=O)c1nc(NCc2ccccc2)c2c(C)noc2n1` is 2.4-fold lower in IC50: 4.3 µM for the first, 1.8 µM for the second.

`CCOC(=O)c1nc(NCc2cc(Br)ccc2OC)c2c(CC)noc2n1` and `CCOC(=O)c1nc(NCc2cc(OC)ccc2OC)c2c(CC)noc2n1` are within 1.5-fold of each other in IC50: 2.5 µM for the first, 3.7 µM for the second.

Going from `CCOC(=O)c1nc(NCc2ccc(OC(C)C)cc2)c2c(C)noc2n1` to `CCOC(=O)c1nc(NCc2ccc(OCC)cc2)c2c(C)noc2n1`, the IC50 falls from 6.5 µM to 2 µM (3.2-fold). The second is the more potent here.

`CCOC(=O)c1nc(NCc2cc(C)ccc2C)c2c(C)noc2n1` and `CCOC(=O)c1nc(NCc2ccccc2Cl)c2c(C)noc2n1` are within 1.5-fold of each other in IC50: 1.5 µM for the first, 1.1 µM for the second.

`CCOC(=O)c1nc(NCc2cccc(OC)c2)c2c(C)noc2n1` and `CCCOc1ccc(CNc2nc(C(=O)OCC)nc3onc(C)c23)cc1` are within 1.5-fold of each other in IC50: 4.4 µM for the first, 5.7 µM for the second.

For `CCOC(=O)c1nc(NCCC(C)C)c2c(C)noc2n1`, the IC50 was 2.3 µM.

Molecular target: Solute carrier family 26 member 6 (Mus musculus) (UniProt Q8CIW6)
Test: Inhibition of SLC26A6 (unknown origin) expressed in rat FRT cells coexpressing YFP halide-sensing protein assessed as iodide-chloride exchange at 25 uM incubated for 2 sec by fluorescence quenching analysis relative to control

`CCOC(=O)c1nc(NCc2ccccc2OCC)c2c(C)noc2n1` and `CCOC(=O)c1nc(NCc2cccc(Br)c2)c2c(-c3ccc(F)cc3)noc2n1` cannot be ordered by inhibition: less than 25% for the first, less than 25% for the second.
